Experimental data: ChEMBL document CHEMBL4376814, “Novel cyclin-dependent kinase 9 (CDK9) inhibitor with suppression of cancer stemness activity against non-small-cell lung cancer” (Eur J Med Chem, 2019)
Calls of active or inactive are those of the source. The rule behind the calls is not given here.

What was measured:
[1] = test system: NCI-H1299; test: Antiproliferative activity against human H1299 cells assessed as inhibition of cell viability at 1 uM after 72 hrs by CCK-8 assay relative to control; format: functional; conditions: NCI-H1299, 72 h
Outline: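 Single-concentration viability screen using CCK-8. Cells were seeded at 3000/well and treated for 72 h. A450 read after 1-4 h with reagent. Percent inhibition calculated against untreated control and blank wells as (Ac−As)/(Ac−Ab)×100%.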

[2] = test system: HeLa; test: Antiproliferative activity against human HeLa cells assessed as inhibition of cell viability after 72 hrs by CCK-8 assay; format: functional, cell-based
Outline: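 Cells kept at 37 °C, 5% CO2 in DMEM or RPMI-1640 with 10% FBS and 1% penicillin/streptomycin, then seeded at 3000 cells/well (adherent) or 10,000 cells/well (suspension). Exposed to a range of concentrations for 72 h. CCK-8 added for 1-4 h before reading A450. […] Three independent experiments.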

[3] = test system: A549; test: Induction of apoptosis in human A549 cells assessed as late apoptotic cells at 0.5 uM after 48 hrs by AnnexinV-FITC/PI staining-based flow cytometric analysis (reference value: 7.66%); format: functional
[4] = test system: NCI-H1299; test: Induction of apoptosis in human H1299 cells assessed as reduction in Bcl-2 level at 0.25 to 1 uM after 24 hrs by Western blot analysis; format: functional, cell-based
Outline: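 A549 or H1299 cells exposed to the indicated concentrations for 24 h. Protein extracts then immunoblotted for apoptosis-pathway proteins (Bcl2, Bim, cleaved caspase 3).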

[5] = test system: NCI-H1299; test: Downregulation of SOX2 in human H1299 cells at 0.25 to 1 uM by Western blot analysis; format: functional, cell-based
[6] = test system: NCI-H1299; test: Downregulation of NANOG in human H1299 cells at 0.25 to 1 uM by Western blot analysis; format: functional, cell-based
[7] = test system: NCI-H1299; test: Antitumour activity against human H1299 cells xenografted in Balb/c mouse assessed as inhibition of tumour growth at 80 mg/kg, po administered for 21 days by digital caliper method relative to control; format: functional; conditions: 504 h, read-out: TGI
Outline: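 Female nude mice, 6-8 weeks old, injected subcutaneously with 1×10^6 H1299 cells (100 µL of a 1×10^7/mL suspension in serum-free medium). At 100-120 mm3, randomized into groups of 5. Dosed orally each day for 21 days with drug dissolved in DMSO, or with vehicle. Caliper measurements and body weight taken every other day. Volume = short²×long×0.5. Growth inhibition based on change in volume relative to vehicle. Tumours weighed at the end.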

[8] = test system: Hepatocyte growth factor receptor (Homo sapiens), P08581 [Y1230D]; test: Inhibition of recombinant human MET A1209G/V1290L/Y1248D mutant (974 to end residues) at 1 uM using KKKGQEEEYVFIE as substrate measured after 40 mins in presence of [gamma33P]ATP by scintillation counting method relative to control
[9] = target: Serine/threonine-protein kinase Nek1 (Homo sapiens) (UniProt Q96PY6); test: Inhibition of recombinant human NEK1 (1 to 505 residues) at 1 uM using RLGRDKYKTLRQIRQ as substrate measured after 40 mins in presence of [gamma33P]ATP by scintillation counting method relative to control
[10] = target: Calcium/calmodulin-dependent protein kinase type IV (Homo sapiens) (UniProt Q16566); test: Inhibition of recombinant full-length human CaMK4 at 1 uM using calmodulin as substrate measured after 40 mins in presence of [gamma33P]ATP by scintillation counting method relative to control
[11] = test system: Casein kinase I isoform gamma-3 (Homo sapiens), Q9Y6M4 [UNDEFINED MUTATION]; test: Inhibition of recombinant human CK1gamma3 K91E/R174G/E302D mutant (1 to 330 residues) at 1 uM using KRRRALS(p)VASLPGL as substrate measured after 40 mins in presence of [gamma33P]ATP by scintillation counting method relative to control
Outline: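 Single-point inhibition at 1 µM was measured in the Eurofins KinaseProfiler panel. Values are the mean of two independent experiments.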

[12] = target: Casein kinase 2 (Homo sapiens) (UniProt P67870+P68400+P19784+Q8NEV1); test: Inhibition of human CK2 at 1 uM relative to control; format: protein assay
Outline: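 Percent inhibition of kinase activity at a single compound concentration, measured by the outsourced Eurofins KinaseProfiler panel. Values are the mean of two independent experiments.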

[13] = target: Serine/threonine-protein kinase Nek3 (Homo sapiens) (UniProt P51956); test: Inhibition of recombinant full-length human NEK3 at 1 uM using myelin basic protein as substrate measured after 40 mins in presence of [gamma33P]ATP by scintillation counting method relative to control
[14] = target: Serine/threonine-protein kinase 17B (Homo sapiens) (UniProt O94768); test: Inhibition of recombinant full-length human DRAK2 at 1 uM using KKRPQRRYSNVF as substrate measured after 120 mins in presence of [gamma33P]ATP by scintillation counting method relative to control
[15] = target: Ephrin type-A receptor 1 (Homo sapiens) (UniProt P21709); test: Inhibition of recombinant human EphA1 (568 to end residues) at 1 uM using KKKSPGEYVNIEF as substrate measured after 40 mins in presence of [gamma33P]ATP by scintillation counting method relative to control
[16] = target: cGMP-dependent protein kinase 1 (Homo sapiens) (UniProt Q13976); test: Inhibition of recombinant full-length human PKG1alpha at 1 uM using RRRLSFAEPG as substrate measured after 40 mins in presence of [gamma33P]ATP by scintillation counting method relative to control
[17] = target: Fibroblast growth factor receptor 4 (Homo sapiens) (UniProt P22455); test: Inhibition of recombinant human FGFR4 (442 to 755 residues) at 1 uM using poly(Glu, Tyr) 4:1 as substrate measured after 40 mins in presence of [gamma33P]ATP by scintillation counting method relative to control
[18] = target: Tau-tubulin kinase 2 (Homo sapiens) (UniProt Q6IQ55); test: Inhibition of recombinant human TTBK2 (1 to 331 residues) at 1 uM using casein as substrate measured after 40 mins in presence of [gamma33P]ATP by scintillation counting method relative to control
[19] = target: Serine/threonine-protein kinase ULK2 (Homo sapiens) (UniProt Q8IYT8); test: Inhibition of human ULK2 (1 to 306 residues) using casein as substrate measured after 40 mins in presence of [gamma33P]ATP by scintillation counting method relative to control
[20] = target: Tyrosine-protein kinase Lyn (Homo sapiens) (UniProt P07948); test: Inhibition of recombinant full-length human LYN at 1 uM using poly(Glu, Tyr) 4:1 as substrate measured after 40 mins in presence of [gamma33P]ATP by scintillation counting method relative to control
[21] = target: Wee1-like protein kinase 2 (Homo sapiens) (UniProt P0C1S8); test: Inhibition of recombinant full-length human Wee1B at 1 uM using LSNLYHQGKFLQTFCGSPLYRRR as substrate measured after 120 mins in presence of [gamma33P]ATP by scintillation counting method relative to control
Wee1-like protein kinase 2 (Homo sapiens), sequence (P0C1S8 whole entry, looked up): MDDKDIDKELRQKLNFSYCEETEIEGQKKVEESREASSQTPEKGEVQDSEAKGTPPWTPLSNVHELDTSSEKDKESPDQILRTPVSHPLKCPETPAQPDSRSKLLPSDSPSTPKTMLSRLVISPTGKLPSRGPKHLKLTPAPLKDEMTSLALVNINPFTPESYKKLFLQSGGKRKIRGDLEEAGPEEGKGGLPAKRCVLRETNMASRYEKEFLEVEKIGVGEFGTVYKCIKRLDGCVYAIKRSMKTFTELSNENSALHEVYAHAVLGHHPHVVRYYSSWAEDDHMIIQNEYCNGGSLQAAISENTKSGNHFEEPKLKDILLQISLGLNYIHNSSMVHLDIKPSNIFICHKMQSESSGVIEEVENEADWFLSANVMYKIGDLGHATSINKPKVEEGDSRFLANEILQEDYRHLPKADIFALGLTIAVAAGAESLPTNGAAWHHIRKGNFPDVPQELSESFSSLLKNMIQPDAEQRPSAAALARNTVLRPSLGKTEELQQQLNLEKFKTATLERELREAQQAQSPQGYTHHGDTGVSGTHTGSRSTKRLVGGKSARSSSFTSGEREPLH

cGMP-dependent protein kinase 1 (Homo sapiens), sequence (Q13976 whole entry, the tested form may be a part): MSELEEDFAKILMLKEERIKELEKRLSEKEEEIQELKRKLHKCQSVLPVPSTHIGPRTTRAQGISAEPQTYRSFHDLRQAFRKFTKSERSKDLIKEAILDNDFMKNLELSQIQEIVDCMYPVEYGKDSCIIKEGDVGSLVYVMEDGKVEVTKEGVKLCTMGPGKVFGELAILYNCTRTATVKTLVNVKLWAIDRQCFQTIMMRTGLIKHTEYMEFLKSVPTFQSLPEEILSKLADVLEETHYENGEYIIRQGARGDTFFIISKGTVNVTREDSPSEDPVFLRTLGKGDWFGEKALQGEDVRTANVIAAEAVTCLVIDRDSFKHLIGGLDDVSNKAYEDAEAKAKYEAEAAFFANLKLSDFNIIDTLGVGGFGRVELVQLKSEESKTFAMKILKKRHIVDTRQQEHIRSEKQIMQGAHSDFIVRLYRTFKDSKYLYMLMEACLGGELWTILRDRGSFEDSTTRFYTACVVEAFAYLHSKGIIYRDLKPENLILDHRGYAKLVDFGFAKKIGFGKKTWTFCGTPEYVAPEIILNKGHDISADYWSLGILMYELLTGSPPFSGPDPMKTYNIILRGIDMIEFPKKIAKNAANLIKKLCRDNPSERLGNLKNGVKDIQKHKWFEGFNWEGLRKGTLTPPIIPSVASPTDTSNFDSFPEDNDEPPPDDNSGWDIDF
Serine/threonine-protein kinase Nek3 (Homo sapiens), sequence (P51956 whole entry): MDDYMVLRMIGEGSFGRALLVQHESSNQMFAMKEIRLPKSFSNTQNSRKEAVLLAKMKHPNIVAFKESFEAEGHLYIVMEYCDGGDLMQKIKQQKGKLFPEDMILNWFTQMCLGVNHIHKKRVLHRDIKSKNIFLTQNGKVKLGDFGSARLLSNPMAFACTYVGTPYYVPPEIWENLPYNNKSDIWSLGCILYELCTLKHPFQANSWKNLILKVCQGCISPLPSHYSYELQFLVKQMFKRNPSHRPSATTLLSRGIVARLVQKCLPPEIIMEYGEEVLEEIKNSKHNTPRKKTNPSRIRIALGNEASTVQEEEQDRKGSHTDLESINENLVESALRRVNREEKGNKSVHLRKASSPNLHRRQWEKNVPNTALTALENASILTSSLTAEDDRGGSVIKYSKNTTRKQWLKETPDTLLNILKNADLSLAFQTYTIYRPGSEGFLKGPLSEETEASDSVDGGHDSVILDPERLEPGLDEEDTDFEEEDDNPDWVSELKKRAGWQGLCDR
Hepatocyte growth factor receptor (Homo sapiens), P08581 [Y1230D], sequence (P08581 whole entry Y1230D, the tested form may be a part): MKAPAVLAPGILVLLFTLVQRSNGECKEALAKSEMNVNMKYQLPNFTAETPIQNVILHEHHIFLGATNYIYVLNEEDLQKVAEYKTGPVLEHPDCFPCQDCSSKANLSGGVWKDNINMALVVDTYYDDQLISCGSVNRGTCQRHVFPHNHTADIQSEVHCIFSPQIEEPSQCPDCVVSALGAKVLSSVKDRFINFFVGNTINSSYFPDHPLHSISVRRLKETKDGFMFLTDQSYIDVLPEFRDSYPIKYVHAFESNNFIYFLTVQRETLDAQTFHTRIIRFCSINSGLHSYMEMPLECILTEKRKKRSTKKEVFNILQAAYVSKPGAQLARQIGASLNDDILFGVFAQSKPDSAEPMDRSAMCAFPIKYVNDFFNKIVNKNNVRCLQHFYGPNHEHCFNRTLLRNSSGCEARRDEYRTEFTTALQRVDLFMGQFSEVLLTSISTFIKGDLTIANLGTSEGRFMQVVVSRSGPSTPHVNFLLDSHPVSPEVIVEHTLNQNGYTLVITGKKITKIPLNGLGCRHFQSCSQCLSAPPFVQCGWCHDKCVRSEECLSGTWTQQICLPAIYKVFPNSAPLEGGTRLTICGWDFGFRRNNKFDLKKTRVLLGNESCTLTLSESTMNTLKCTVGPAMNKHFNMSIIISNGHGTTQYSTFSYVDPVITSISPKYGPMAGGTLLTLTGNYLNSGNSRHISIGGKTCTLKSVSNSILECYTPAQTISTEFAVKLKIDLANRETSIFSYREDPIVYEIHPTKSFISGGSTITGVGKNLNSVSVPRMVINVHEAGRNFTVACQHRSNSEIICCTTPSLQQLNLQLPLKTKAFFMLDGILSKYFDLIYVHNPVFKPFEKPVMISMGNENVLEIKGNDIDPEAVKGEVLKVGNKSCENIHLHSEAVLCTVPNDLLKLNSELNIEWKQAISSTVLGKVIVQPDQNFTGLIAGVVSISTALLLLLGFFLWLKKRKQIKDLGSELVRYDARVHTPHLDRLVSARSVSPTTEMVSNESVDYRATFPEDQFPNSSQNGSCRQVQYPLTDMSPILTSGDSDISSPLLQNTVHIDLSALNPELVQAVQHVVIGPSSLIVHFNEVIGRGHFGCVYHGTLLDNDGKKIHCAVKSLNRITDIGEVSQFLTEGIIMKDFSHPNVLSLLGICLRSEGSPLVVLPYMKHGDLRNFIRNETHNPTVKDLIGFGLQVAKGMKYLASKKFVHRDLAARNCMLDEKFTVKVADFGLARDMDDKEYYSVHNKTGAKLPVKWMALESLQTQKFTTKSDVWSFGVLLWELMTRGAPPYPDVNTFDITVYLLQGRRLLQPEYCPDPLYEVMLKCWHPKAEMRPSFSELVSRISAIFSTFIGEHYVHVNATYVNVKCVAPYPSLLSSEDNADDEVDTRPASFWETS
Tyrosine-protein kinase Lyn (Homo sapiens), sequence (P07948 2-512 limits assumed): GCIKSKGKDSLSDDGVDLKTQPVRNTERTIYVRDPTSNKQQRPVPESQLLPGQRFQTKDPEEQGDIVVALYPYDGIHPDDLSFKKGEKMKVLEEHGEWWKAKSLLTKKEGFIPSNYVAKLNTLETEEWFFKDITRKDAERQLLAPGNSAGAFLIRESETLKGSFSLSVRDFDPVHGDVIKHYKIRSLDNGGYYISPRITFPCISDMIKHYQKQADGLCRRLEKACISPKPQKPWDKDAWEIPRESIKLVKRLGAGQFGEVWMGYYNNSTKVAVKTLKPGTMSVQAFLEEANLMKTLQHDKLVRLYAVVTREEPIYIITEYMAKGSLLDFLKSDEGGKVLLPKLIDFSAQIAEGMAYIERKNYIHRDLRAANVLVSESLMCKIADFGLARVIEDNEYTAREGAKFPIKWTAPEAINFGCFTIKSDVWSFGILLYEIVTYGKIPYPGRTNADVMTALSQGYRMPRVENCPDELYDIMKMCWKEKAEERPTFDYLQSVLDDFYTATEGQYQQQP
Calcium/calmodulin-dependent protein kinase type IV (Homo sapiens), sequence (Q16566 whole entry, the tested form may be a part, canonical isoform): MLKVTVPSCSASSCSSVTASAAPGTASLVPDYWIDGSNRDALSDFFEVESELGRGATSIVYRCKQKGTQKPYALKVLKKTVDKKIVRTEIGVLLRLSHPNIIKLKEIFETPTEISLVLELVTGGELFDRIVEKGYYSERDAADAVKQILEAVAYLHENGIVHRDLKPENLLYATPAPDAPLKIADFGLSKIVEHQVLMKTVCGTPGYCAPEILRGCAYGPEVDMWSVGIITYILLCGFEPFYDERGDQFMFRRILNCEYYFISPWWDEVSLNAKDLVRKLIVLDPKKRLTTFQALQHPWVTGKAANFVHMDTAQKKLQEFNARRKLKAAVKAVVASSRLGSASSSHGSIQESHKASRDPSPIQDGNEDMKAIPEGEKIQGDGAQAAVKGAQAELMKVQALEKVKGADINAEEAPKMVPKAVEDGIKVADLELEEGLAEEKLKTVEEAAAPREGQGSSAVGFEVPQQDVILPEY
Fibroblast growth factor receptor 4 (Homo sapiens), sequence (P22455 22-802 limits assumed): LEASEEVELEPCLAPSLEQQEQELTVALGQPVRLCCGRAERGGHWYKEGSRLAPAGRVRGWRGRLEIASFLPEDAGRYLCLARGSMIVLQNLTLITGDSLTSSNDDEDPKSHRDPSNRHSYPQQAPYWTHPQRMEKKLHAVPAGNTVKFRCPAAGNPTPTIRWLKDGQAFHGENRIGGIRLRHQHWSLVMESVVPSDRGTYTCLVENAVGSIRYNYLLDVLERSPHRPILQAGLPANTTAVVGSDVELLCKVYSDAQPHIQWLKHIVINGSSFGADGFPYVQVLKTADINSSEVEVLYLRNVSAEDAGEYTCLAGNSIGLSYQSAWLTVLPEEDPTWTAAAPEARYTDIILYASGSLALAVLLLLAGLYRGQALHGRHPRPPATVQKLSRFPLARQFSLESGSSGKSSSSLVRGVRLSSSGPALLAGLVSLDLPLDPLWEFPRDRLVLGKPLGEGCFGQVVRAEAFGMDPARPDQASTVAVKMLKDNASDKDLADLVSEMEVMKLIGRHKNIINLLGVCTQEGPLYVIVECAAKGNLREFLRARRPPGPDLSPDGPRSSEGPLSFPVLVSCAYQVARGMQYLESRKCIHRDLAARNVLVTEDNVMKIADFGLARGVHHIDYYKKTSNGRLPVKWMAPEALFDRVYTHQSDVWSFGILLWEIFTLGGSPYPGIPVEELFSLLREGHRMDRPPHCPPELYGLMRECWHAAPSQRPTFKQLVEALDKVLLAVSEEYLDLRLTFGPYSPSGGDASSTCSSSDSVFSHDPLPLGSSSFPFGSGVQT

**Q.** Which inhibition at 1 µM [1] does the source give for `CN(C)C(=O)c1cc2cnc(Nc3ccc(NC(=O)CCCCCCCN=C=S)cc3)nc2n1C1CCCC1` here?
**A.** The inhibition at 1 µM was 87.4%.

**Q.** What about the IC50 [2] of the same compound?
**A.** The IC50 was 1.85 µM.

**Q.** And the Activity [3]?
**A.** Its Activity is 13.8%.

**Q.** And the Activity [4]?
**A.** The Activity was “Active”.

**Q.** And the Activity [5]?
**A.** Its Activity is “Active”.

**Q.** What about the Activity [6] of the same compound?
**A.** Its Activity is “Active”.

**Q.** What about the inhibition in vivo at 80 mg/kg [7] of the same compound?
**A.** The inhibition in vivo at 80 mg/kg was 94.7%.

**Q.** And the inhibition [8]?
**A.** Its inhibition is 68%.

**Q.** What about the inhibition [9] of the same compound?
**A.** The inhibition was 69%.

**Q.** And the inhibition [10]?
**A.** Its inhibition is -4%.

**Q.** What about the inhibition [11] of the same compound?
**A.** Its inhibition is 11%.

**Q.** And the inhibition [12]?
**A.** Its inhibition is 4%.

**Q.** And the inhibition [13]?
**A.** Its inhibition is 19%.

**Q.** What about the inhibition [14] of the same compound?
**A.** The inhibition was -8%.

**Q.** What about the inhibition [15] of the same compound?
**A.** The inhibition was 44%.

**Q.** What about the inhibition [16] of the same compound?
**A.** The inhibition was -3%.

**Q.** What about the inhibition [17] of the same compound?
**A.** The inhibition was -2%.

**Q.** What about the inhibition [18] of the same compound?
**A.** Its inhibition is -5%.

**Q.** What about the inhibition [19] of the same compound?
**A.** Its inhibition is -7%.

**Q.** And the inhibition [20]?
**A.** Its inhibition is 25%.

**Q.** What about the inhibition [21] of the same compound?
**A.** The inhibition was -1%.
